Source: ChEMBL document CHEMBL2385039 (Bioorg Med Chem, 2013)

Experiments:
[1] = cells; format: cell-based; details: HEK293
[2] = target: Sodium- and chloride-dependent GABA transporter 1 (Mus musculus, UniProt P31648); format: cell-based, HEK293
[3] = system: Betaine/GABA transporter BGT1 (mGAT2, slc6a12, Mus musculus); assay: Inhibition of mouse GAT2 expressed in HEK cells assessed as remaining [3H]-GABA uptake at 100 uM after 25 mins by liquid scintillation counting analysis relative to control; details: HEK293
[4] = system: HEK293; assay: Inhibition of mouse GAT4 expressed in HEK cells assessed as remaining [3H]-GABA uptake at 100 uM after 25 mins by liquid scintillation counting analysis relative to control; format: cell-based
How it was run: (§1)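 The assay used the standardized [³H]GABA uptake format in HEK lines, each stably expressing one murine GAT subtype (mGAT1, mGAT2, mGAT3 or mGAT4). The value is the remaining [³H]GABA uptake with 100 μM test compound present.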

[5] = system: GABA transporter 3 (mGAT3, slc6a13, Mus musculus); assay: Inhibition of mouse GAT3 expressed in HEK cells assessed as remaining [3H]-GABA uptake at 100 uM after 25 mins by liquid scintillation counting analysis relative to control; details: HEK293
[6] = target: Sodium- and chloride-dependent GABA transporter 1 (Mus musculus) (UniProt P31648); assay: Inhibition of mouse GAT1 expressed in HEK cells assessed as remaining [3H]-GABA uptake at 100 uM after 25 mins by liquid scintillation counting analysis relative to control; format: cell-based; details: HEK293
How it was run: as §1

| Structure (SMILES) | IC50 [1] [µM] | IC50 [2] [µM] | Activity [3] [%] | Activity [4] [%] | Activity [5] [%] | Activity [6] [%] |
| --- | --- | --- | --- | --- | --- | --- |
| O=C(O)[C@@H]1CCCN(CCC=C(c2ccccc2)c2ccccc2)C1 | 275 | 0.692 |  |  |  |  |
| O=C(O)C1CCCN(CCO/C=C\c2cc(F)ccc2Cc2ccccc2F)C1 (configuration not stated) | 49 | 0.302 | 71.1 |  |  |  |
| O=C(O)C1CCCN(CCO/C=C/c2ccccc2Cc2ccccc2)C1 (configuration not stated) | 31.6 | 4.17 | 60.2 |  |  |  |
| O=C(O)C1CCCN(CCO/C=C/c2cc(F)ccc2Cc2ccccc2F)C1 (configuration not stated) |  | 10.2 | 47.8 | 53.8 | 83.7 |  |
| O=C(O)C1CCCN(CCO/C=C/c2ccc(F)cc2Cc2ccccc2F)C1 (configuration not stated) | 58.9 | 2.69 | 57.5 |  | 80.1 |  |
| O=C(O)C1CCCN(CCO/C=C/c2ccc(F)cc2Cc2ccc(F)cc2)C1 (configuration not stated) |  | 4.57 | 71.6 | 63.7 | 49.3 |  |
| O=C(O)C1CCCN(CCO/C=C\c2ccccc2Cc2ccccc2)C1 (configuration not stated) |  | 0.398 | 68.6 | 66 | 56 |  |
| O=C(c1ccccc1F)c1cc(F)ccc1/C=C\OCCN1CCCC(C(=O)O)C1 (configuration not stated) |  | 0.759 |  | 45.1 | 43.5 |  |
| O=C(O)[C@@H]1CCCN(CCOCCc2ccccc2Cc2ccccc2)C1 |  | 0.1 |  |  |  |  |
| O=C(c1cccc(F)c1)c1ccc(F)cc1/C=C/OCCN1CCCC(C(=O)O)C1 (configuration not stated) | 200 | 29.5 |  |  |  |  |
| O=C(c1ccccc1F)c1ccc(F)cc1/C=C/OCCN1CCCC(C(=O)O)C1 (configuration not stated) |  | 8.13 | 68.6 | 52.1 | 57.6 |  |
| O=C(O)C1CCCN(CCO/C=C\c2cc(F)ccc2Cc2ccc(F)cc2)C1 (configuration not stated) |  | 1.1 |  | 50.3 |  |  |
| Cc1ccsc1C(=COCCN1CCC[C@@H](C(=O)O)C1)c1sccc1C |  | 0.0141 |  |  |  |  |
| O=C(c1ccccc1)c1ccccc1/C=C\OCCN1CCCC(C(=O)O)C1 (configuration not stated) |  | 7.08 | 72.3 | 72.4 | 59.8 |  |
| O=C(c1ccccc1F)c1cc(F)ccc1/C=C/OCCN1CCCC(C(=O)O)C1 (configuration not stated) | 67.6 | 10.7 |  |  |  |  |
| O=C(c1ccc(F)cc1)c1ccc(F)cc1/C=C\OCCN1CCCC(C(=O)O)C1 (configuration not stated) |  | 7.59 | 70.2 | 82.2 | 79.5 |  |
| O=C(c1ccc(F)cc1)c1cc(F)ccc1/C=C\OCCN1CCCC(C(=O)O)C1 (configuration not stated) |  | 0.339 | 73 | 44.8 | 59.8 |  |
| O=C(c1ccccc1)c1ccccc1/C=C/OCCN1CCCC(C(=O)O)C1 (configuration not stated) |  | 25.1 | 67.5 | 79.8 | 55.9 |  |
| O=C(O)C1CCCN(CCO/C=C\c2ccc(F)cc2Cc2ccc(F)cc2)C1 (configuration not stated) | 25.7 | 1.17 | 64.8 |  |  |  |
| O=C(O)C1CCCN(CCO/C=C\c2ccc(F)cc2Cc2ccccc2F)C1 (configuration not stated) | 60.3 | 0.631 | 80.1 |  |  |  |
| O=C(O)C1CCCN(CCO/C=C/c2cc(F)ccc2Cc2cccc(F)c2)C1 (configuration not stated) |  | 6.76 | 70.5 | 51.8 | 59.3 |  |
| O=C(O)C1CCCN(CCO/C=C\c2cc(F)ccc2Cc2cccc(F)c2)C1 (configuration not stated) |  | 0.302 | 60.3 | 56 |  |  |
| Cc1ccsc1C(=CCCN1CCC[C@@H](C(=O)O)C1)c1sccc1C |  |  |  | 73.4 |  |  |
| O=C(c1ccc(F)cc1)c1cc(F)ccc1/C=C/OCCN1CCCC(C(=O)O)C1 (configuration not stated) |  | 1.86 | 71.4 | 72.7 | 68.8 |  |
| O=C(c1cccc(F)c1)c1ccc(F)cc1/C=C\OCCN1CCCC(C(=O)O)C1 (configuration not stated) |  | 2.63 | 96.1 | 52.1 | 83.6 |  |
| O=C(c1ccc(F)cc1)c1ccc(F)cc1/C=C/OCCN1CCCC(C(=O)O)C1 (configuration not stated) |  | 20.9 | 61.2 | 94.3 | 97.7 |  |
| O=C(O)C1CCCN(CCO/C=C/c2cc(F)ccc2Cc2ccc(F)cc2)C1 (configuration not stated) | 93.3 | 8.91 | 58.1 |  | 62 |  |
| O=C(c1cccc(F)c1)c1cc(F)ccc1/C=C\OCCN1CCCC(C(=O)O)C1 (configuration not stated) |  | 0.794 | 56.9 | 45.2 | 52.7 |  |
| O=C(c1ccccc1F)c1ccc(F)cc1/C=C\OCCN1CCCC(C(=O)O)C1 (configuration not stated) |  | 3.02 | 74.5 | 86.3 | 83.2 |  |
| O=C(c1cccc(F)c1)c1cc(F)ccc1/C=C/OCCN1CCCC(C(=O)O)C1 (configuration not stated) |  |  | 62.9 | 67.6 | 51.5 | 67.5 |
